Assays:
Kappa opioid (KOR) = Kappa opioid (KOR) (Homo sapiens, UniProt P41145); assay: NIMH PDSP binding screen; details: read-out: Inhibition (%) Kappa opioid (KOR)
Delta opioid (DOR) = Delta opioid (DOR) (Homo sapiens, UniProt P41143); assay: NIMH PDSP binding screen; details: read-out: Inhibition (%) Delta opioid (DOR)
human FAAH = biological target: T1, human FAAH (Homo sapiens, UniProt O00519); assay: FAAH inhibition assay; format: biochemical
T1 sequence (O00519 1-579): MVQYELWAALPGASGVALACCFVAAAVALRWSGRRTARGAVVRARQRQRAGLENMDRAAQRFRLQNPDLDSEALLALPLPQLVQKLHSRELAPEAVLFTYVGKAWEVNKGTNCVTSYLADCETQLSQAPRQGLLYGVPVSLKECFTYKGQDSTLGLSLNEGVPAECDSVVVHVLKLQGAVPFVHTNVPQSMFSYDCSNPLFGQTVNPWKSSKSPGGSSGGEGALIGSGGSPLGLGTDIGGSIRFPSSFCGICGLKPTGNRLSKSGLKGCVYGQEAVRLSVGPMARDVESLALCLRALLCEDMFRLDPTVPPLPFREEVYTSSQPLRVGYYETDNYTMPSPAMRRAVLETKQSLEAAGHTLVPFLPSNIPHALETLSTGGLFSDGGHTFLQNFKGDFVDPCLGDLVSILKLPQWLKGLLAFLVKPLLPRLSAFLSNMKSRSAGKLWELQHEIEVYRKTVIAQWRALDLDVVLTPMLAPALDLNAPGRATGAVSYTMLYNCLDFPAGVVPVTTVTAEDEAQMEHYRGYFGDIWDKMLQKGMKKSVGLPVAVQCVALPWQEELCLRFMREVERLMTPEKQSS

Mu opioid (MOR) = Mu opioid (MOR) (Homo sapiens, UniProt P35372); assay: NIMH PDSP binding screen; details: read-out: Inhibition (%) Mu opioid (MOR)
Sequence of Mu opioid (MOR) (P35372 whole entry): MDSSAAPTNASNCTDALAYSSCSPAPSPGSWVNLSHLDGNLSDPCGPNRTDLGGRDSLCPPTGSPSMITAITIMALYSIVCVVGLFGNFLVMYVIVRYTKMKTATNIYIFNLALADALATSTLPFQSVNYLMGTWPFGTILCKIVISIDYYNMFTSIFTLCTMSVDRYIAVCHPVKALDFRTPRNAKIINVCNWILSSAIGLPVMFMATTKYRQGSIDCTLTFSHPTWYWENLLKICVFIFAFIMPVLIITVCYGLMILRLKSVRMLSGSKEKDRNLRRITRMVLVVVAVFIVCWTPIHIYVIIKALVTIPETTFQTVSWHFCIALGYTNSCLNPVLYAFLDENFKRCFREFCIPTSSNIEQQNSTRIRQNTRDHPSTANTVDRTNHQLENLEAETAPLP

5-HT1B = 5-HT1B (Homo sapiens, UniProt P28222); assay: NIMH PDSP binding screen; details: read-out: Inhibition (%) 5-HT1B
Sequence of 5-HT1B (P28222 whole entry, species assumed): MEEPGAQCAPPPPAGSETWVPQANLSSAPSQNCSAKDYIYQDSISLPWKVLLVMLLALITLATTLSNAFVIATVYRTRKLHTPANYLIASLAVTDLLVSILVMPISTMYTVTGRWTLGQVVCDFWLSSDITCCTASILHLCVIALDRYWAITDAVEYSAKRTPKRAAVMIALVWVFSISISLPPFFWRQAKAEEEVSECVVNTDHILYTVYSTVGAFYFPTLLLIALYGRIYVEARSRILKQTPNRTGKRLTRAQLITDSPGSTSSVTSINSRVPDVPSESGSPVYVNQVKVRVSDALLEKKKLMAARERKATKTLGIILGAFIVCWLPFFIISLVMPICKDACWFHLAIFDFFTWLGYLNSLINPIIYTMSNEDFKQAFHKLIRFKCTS

[1] = Microsomal stability assay in liver microsomes; format: in vitro ADME; details: mouse, pH 7.4
Outline: (§1)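 Test compound was taken from a 1 mM DMSO stock. It was preincubated 5 min at 37 °C with liver microsomes in 0.1 M phosphate buffer, pH 7.4. Reaction was started with an NADPH regenerating system (glucose-6-phosphate, NADPH, glucose-6-phosphate dehydrogenase, MgCl2) and quenched with methanol at 0, 10, 20, 30 and 60 min. Samples were centrifuged and read by LC-MS SIM as peak area ratio to internal standard. k = negative slope of ln ratio vs time; CLint = k/P (P = protein concentration). Duplicates or triplicates were averaged.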

5-HT2B = 5-HT2B (Homo sapiens, UniProt P41595); assay: NIMH PDSP binding screen; details: read-out: Inhibition (%) 5-HT2B
Sequence of 5-HT2B (P41595 whole entry, species assumed): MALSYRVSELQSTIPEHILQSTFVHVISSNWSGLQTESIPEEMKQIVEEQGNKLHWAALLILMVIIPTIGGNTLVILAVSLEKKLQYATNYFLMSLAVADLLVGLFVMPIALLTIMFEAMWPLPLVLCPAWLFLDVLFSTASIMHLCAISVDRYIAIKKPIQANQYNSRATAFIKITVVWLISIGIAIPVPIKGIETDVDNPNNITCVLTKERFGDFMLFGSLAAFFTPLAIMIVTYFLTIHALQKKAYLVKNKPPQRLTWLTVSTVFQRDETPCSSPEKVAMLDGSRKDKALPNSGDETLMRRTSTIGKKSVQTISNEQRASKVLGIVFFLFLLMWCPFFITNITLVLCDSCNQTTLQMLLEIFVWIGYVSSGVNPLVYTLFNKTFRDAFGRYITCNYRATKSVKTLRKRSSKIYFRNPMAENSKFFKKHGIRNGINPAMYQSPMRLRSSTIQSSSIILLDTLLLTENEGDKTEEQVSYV

mouse sEH = biological target: T2, mouse sEH (Mus musculus, UniProt P34914); assay: sEH inhibition assay; format: biochemical
T2 sequence (P34914 1-554): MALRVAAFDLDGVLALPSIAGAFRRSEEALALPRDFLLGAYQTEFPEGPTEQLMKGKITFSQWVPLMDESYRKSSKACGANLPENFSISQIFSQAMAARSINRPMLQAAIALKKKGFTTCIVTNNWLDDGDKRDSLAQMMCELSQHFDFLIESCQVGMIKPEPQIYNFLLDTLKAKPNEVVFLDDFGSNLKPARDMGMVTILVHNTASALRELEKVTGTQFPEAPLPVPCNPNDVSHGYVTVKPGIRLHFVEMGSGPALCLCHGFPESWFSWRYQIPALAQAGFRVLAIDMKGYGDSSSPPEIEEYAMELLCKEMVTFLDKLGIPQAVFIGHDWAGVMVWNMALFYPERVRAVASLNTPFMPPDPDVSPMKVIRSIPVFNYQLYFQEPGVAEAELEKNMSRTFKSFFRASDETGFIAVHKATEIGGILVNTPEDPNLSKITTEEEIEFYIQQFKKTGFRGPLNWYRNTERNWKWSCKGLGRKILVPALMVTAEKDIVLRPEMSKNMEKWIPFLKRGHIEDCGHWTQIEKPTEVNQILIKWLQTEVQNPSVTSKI

male Sprague-Dawley rats = assay: Home cage wheel running; format: in vivo, rat; details: 3 mg/kg intraperitoneal, vs vehicle, n = 8/group
[2] = Microsomal stability assay in liver microsomes; format: in vitro ADME; details: rat, pH 7.4
Outline: as §1

human sEH = biological target: T3, human sEH (Homo sapiens, UniProt P34913); assay: sEH inhibition assay; format: biochemical
T3 sequence (P34913 1-555): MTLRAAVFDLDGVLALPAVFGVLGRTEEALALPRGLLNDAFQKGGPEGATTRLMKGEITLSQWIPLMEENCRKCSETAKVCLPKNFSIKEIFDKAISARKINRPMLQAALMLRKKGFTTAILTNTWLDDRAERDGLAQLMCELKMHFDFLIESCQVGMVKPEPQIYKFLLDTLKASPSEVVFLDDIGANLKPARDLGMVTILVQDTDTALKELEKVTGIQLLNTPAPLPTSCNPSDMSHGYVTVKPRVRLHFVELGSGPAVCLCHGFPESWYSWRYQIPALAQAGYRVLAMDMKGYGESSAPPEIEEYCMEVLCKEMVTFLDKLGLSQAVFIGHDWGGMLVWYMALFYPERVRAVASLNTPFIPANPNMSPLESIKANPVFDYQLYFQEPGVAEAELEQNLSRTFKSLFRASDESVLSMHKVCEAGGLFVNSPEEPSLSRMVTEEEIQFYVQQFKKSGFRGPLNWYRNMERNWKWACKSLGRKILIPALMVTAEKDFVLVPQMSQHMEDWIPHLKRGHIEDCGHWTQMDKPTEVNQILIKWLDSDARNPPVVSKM

5-HT4 = 5-HT4 (Homo sapiens, UniProt Q13639); assay: NIMH PDSP binding screen; details: read-out: Inhibition (%) 5-HT4
Sequence of 5-HT4 (Q13639 whole entry, species assumed): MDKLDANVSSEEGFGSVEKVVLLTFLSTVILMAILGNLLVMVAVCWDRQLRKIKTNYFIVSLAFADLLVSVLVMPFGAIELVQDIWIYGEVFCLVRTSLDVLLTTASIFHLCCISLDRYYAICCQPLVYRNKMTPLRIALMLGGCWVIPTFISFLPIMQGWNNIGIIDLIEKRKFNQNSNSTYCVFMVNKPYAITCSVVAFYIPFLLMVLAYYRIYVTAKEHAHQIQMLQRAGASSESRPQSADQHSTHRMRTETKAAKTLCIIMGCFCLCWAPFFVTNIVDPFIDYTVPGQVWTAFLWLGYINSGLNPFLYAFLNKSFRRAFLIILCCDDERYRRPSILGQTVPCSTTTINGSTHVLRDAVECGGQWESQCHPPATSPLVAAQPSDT

Sequence of Kappa opioid (KOR) (P41145 whole entry): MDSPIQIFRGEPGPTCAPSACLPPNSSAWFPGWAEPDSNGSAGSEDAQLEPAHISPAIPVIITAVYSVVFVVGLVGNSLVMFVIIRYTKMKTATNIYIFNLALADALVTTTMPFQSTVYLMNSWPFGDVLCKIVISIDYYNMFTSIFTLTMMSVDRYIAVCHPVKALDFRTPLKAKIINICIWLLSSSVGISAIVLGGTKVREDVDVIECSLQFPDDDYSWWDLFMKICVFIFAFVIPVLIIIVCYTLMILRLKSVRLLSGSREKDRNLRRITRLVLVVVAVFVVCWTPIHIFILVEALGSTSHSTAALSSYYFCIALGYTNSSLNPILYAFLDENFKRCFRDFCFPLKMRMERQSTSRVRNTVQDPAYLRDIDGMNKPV
Sequence of Delta opioid (DOR) (P41143 whole entry): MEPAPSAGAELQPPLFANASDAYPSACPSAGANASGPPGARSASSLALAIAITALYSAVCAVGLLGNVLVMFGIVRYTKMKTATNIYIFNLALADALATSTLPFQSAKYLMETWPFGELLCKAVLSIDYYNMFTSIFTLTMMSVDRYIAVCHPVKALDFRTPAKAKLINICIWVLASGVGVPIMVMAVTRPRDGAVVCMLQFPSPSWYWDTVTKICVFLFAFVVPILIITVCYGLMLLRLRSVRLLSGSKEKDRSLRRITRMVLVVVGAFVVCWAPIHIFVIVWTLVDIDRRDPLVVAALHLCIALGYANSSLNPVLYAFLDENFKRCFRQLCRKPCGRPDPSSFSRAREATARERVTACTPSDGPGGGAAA

O=C(Nc1ccc(-c2cnc3ccccc3n2)cc1)C1CCN(S(=O)(=O)c2ccccc2Cl)CC1 [Compound 4m, 1-((2-chlorophenyl)sulfonyl)-N-(4-(quinoxalin-2-yl)phenyl)piperidine-4-carboxamide]
inhibition at 10 µM (Kappa opioid (KOR)): 5.59 ± 6.57%
inhibition at 10 µM (Delta opioid (DOR)): -0.23 ± 11.9%
IC50 (human FAAH): 2.9 nM
inhibition at 10 µM (Mu opioid (MOR)): -1 ± 1.63%
inhibition at 10 µM (5-HT1B): 22.2 ± 6.67%
half-life at 1 µM [1]: 32 min
microsomal CLint at 1 µM [1]: 42.8 µL/min/mg
inhibition at 10 µM (5-HT2B): -4.41 ± 7.06%
IC50 (mouse sEH): 39.1 nM
wheel revolutions in the 15 min after drug injection (male Sprague-Dawley rats): significantly lower
half-life at 1 µM [2]: 26 min
microsomal CLint at 1 µM [2]: 52.6 µL/min/mg
IC50 (human sEH): 0.7 nM
inhibition at 10 µM (5-HT4): 29.6 ± 23.2%
